Assay type in all cases: functional, cell-based
In one test the test system is SW480. Description: Cytotoxicity against human SW480 cells after 48 hrs by MTT assay. The conditions noted are these: SW480, 48 h. Put shortly: (§1)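 Cells kept in RPMI-1640 or DMEM with 10% FBS, 37 °C, 5% CO2. Adherent lines plated and left 12 h to attach; suspension cells (HL-60) plated at 1 × 10^5 cells/mL just before dosing. Compounds in DMSO at 0.064, 0.32, 1.6, 8 and 40 μM, triplicate wells, 48 h; cisplatin positive control. MTT viability read-out, IC50 by Reed and Muench method.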
(Tetrazolium assays rely on reduction of a dye to a coloured formazan, in cell work by metabolically active cells.)

Another test concerns HL-60. Kind of test: Cytotoxicity against human HL60 cells after 48 hrs by MTT assay. Conditions: HL-60, 48 h. The gist of the method: as §1
The nature of test [1]: Cytotoxicity against human […] cells after 48 hrs by MTT assay. The gist of the method: as §1
In the next test the test system is A549. Kind of test: Cytotoxicity against human A549 cells after 48 hrs by MTT assay. The conditions noted are these: A549, 48 h. The gist of the method:
as §1

The test system of another test is MCF7. Description: Cytotoxicity against human MCF7 cells after 48 hrs by MTT assay. The conditions noted are these: MCF7, 48 h. The gist of the method: as §1

Bounds are passed on as bounds.

In general, IC50 refers to the point on the concentration scale where inhibition reaches its midpoint. Higher therefore signals lower potency. On to `CC[C@]12C=CCN3CCc4c(n(c5ccccc45)[C@@H](c4cc5c(cc4O)NC4=C(C(=O)OC)C[C@]6(CC)C=CCN7CC[C@@]45[C@@H]76)C1)[C@@H]32`, for which the IC50 with SW480 was determined as 9.7 µM; in the test on HL-60, 3.6 µM; in test [1], 10 µM; in the test with A549, 14.3 µM; in the test with MCF7, 9.5 µM.
In the same order, the values of `CC[C@]12C=CCN3CC[C@]4(C(=C(C(=O)OC)C1)Nc1cc(O)c([C@H]5C=C[C@@]6(CC)CC(C(=O)OC)=C7Nc8cc(O)ccc8[C@@]78CCN5[C@@H]68)cc14)[C@@H]32` (relative stereo) are 12.5 µM, 4.8 µM, 12.6 µM, 12.4 µM and 10.7 µM.
With `CC[C@]12C=CCN3CC[C@]4(C(=C(C(=O)OC)C1)Nc1cc(O)c([C@@H]5C=C[C@@]6(CC)CC(C(=O)OC)=C7Nc8cc(O)ccc8[C@@]78CCN5[C@@H]68)cc14)[C@@H]32` (relative stereo), the IC50 in the test on SW480 was determined as 4 µM; in the test on HL-60 it was 3.5 µM; in test [1], 3.6 µM; with A549, 7.5 µM; in the test with MCF7, 6.6 µM.
Take `C=C[C@]12C=C[C@@H](c3cc4c(cc3O)NC3=C(C(=O)OC)C[C@]5(CC)C=CCN6CC[C@@]34[C@@H]65)N3CC[C@@]4(c5ccccc5NC(=O)[C@]4(C(=O)OC)C1)[C@@H]32` (relative stereo): the IC50 came out at 2.9 µM in the test with SW480; 2.8 µM with HL-60; 3.1 µM in test [1]; 8.9 µM with A549; 6.1 µM in the test with MCF7.
For `CC[C@]12C=CCN3CC[C@]4(C(=C(C(=O)OC)C1)Nc1cc(O)c([C@@H]5[C@@H]6O[C@@H]6[C@]67CC[C@@]8(Nc9ccccc9[C@@]89CCN5[C@@H]69)[C@H](C(=O)OC)C7)cc14)[C@@H]32` (relative stereo), the IC50 (in the test with SW480; in the test with HL-60; in test [1]; in the test with A549; in the test on MCF7) was more than 40 µM in each case.
As to `CC[C@]12C=CCN3CC[C@]4(C(=C(C(=O)OC)C1)Nc1cc(O)c([C@@H]5[C@@H]6O[C@@H]6[C@@]6(CC)CC(C(=O)OC)=C7Nc8cc(O)ccc8[C@@]78CCN5[C@@H]68)cc14)[C@@H]32` (relative stereo), the IC50 in the test on SW480 came to 14.4 µM; in the test on HL-60, 5.5 µM; in test [1], 13.8 µM; in the test on A549, 9.7 µM; with MCF7, 11.6 µM.
The corresponding values for `C=C[C@]12C=C[C@H](c3cc4c(cc3O)NC3=C(C(=O)OC)C[C@]5(CC)C=CCN6CC[C@@]34[C@@H]65)N3CC[C@@]4(c5ccccc5NC(=O)[C@]4(C(=O)OC)C1)[C@@H]32` (relative stereo) are 9.8 µM, 2.6 µM, 5.9 µM, 11 µM and 11.6 µM.
`CC[C@]12C=CCN3CCc4c(n(c5ccccc45)[C@@H](c4cc5c(cc4OC)NC4=C(C(=O)OC)C[C@]6(CC)C=CCN7CC[C@@]45[C@@H]76)C1)[C@@H]32` (relative stereo): the IC50 (in the test on SW480; in the test on HL-60; in test [1]; with A549; with MCF7) was more than 40 µM each time.
Turning to `C=C[C@]12C=CCN3[C@@H](c4cc5c(cc4O)NC4=C(C(=O)OC)C[C@]6(CC)C=CCN7CC[C@@]45[C@@H]76)C[C@@]4(c5ccccc5NC(=O)[C@]4(C(=O)OC)C1)[C@@H]32` (relative stereo), the IC50 in the test on SW480 is more than 40 µM; in the test with HL-60, 17.6 µM; in test [1] it was 29 µM; with A549, more than 40 µM; in the test with MCF7, more than 40 µM.
On to `CC[C@]12C=CCN3CC[C@]4(C(=C(C(=O)OC)C1)Nc1cc(O)c([C@@H]5C[C@]67c8ccccc8N[C@@]68CC[C@]6(C=CCN5[C@@H]67)C[C@H]8C(=O)OC)cc14)[C@@H]32` (relative stereo), for which the half-maximal inhibitory concentration (IC50) in the test with SW480 came to 3.8 µM; with HL-60 it was 1 µM; in test [1], 3.1 µM; in the test on A549, 3.4 µM; with MCF7 it was 9.5 µM.

These data come from ChEMBL document CHEMBL3091450, “Melosuavines A-H, cytotoxic bisindole alkaloid derivatives from Melodinus suaveolens” (J Nat Prod, 2013).
